UBC9 SUMO inh – inhibitors of human SUMOylation (UBC9). HTRF SUMOylation assay, SAE1/SAE2 + UBC9, in vitro. inhibition, % at 35 µM. actives 0.36% (n = 290,000). AID 2006; in the data active = inhibition above about 50%, passing the limit was not always enough
Target sequence (P63279 whole entry, looked up): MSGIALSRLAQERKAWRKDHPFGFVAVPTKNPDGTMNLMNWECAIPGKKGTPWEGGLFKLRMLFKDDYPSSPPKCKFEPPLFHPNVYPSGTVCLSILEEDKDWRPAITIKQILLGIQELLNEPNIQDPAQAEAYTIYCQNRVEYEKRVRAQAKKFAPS
PAD4 FP inh – PAD4 (human) enzyme inhibition. recombinant PAD4, RCA probe fluorescence polarization. inhibition, % at 6.36 µM. actives 0.41% (n = 330,000);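 active = percent inhibition above a cutoff equal to the mean of all tested compounds plus 3 SD, cut at about 15% in these data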;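 note: 0% = PAD4 with RCA probe and DMSO and 100% = probe without PAD4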
Apaf-1 inh – inhibitors of human Apaf-1 apoptosome; O14727; reconstituted apoptosome caspase-3 activity, DEVD-Rh110 fluorescence; inhibition, % at 20 µM; actives 0.71% (n = 330,000); AID 489030; active = inhibition of at least 40% at 20 µM;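 note: plate controls were DMSO wells for no effect and DEVD-CHO caspase inhibitor wells for full effect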
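Medium: Hepes buffer, pH 7.5 / System: biochemical Apaf-1 apoptosome reconstitution / Measured by: Rh110 fluorescence, excitation 480 nm, emission 540 nm / Times: compound with Apaf-1, dATP, procaspase-3 30 min, then 50 min reaction, room temperature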
Rin1 Abl inh – blocks binding of human Rin1 to Abl; P00519+Q13671; actives 0.4% (n = 360,000); TR-FRET Rin1/Abl binding, biochemical; inhibition, % at 7.35 µM; AID 588664; in the data active = inhibition above about 5%, passing the limit was not always enough
UBC13 inh – inhibitors of human UBC13 polyubiquitin chain formation; P61088; TR-FRET; inhibition, % at 20 µM; actives 0.47% (n = 330,000); in the data active = inhibition above about 45%, passing the limit was not always enough
Target sequence (P61088 whole entry, looked up): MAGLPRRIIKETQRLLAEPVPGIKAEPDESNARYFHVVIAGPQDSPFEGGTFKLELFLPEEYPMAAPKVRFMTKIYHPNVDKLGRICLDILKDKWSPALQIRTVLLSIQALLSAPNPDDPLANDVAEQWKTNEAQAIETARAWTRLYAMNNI
GSTO1 inh – GSTO1 inhibition, counter-screen for RBBP9 inhibitors; inhibition, % at 5.96 µM; actives 1.1% (n = 300,000); recombinant GSTO1, activity-based probe fluorescence polarization; P78417;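 active = inhibition above the campaign mean inhibition plus 3 SD, cut at about 35% in these data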;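 note: 0% = GSTO1-1 with DMSO and 100% = wells lacking GSTO1-1 enzyme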
An asterisk follows results filed as active; / = no result shown. The list is not random: actives were taken first. Their share in the collection is about 2.2%.

SMILES	UBC9 SUMO inh	PAD4 FP inh	Apaf-1 inh	Rin1 Abl inh	UBC13 inh	GSTO1 inh
COc1ccc(-c2oc3c4c(cc(OC)c3c(=O)c2CC=C(C)C)OC(C)(C)C=C4)c(OC)c1	/	-1	18	/	-10	-4
O=C1NC(=S)S/C1=C\c1cc2ccccc2nc1N1CCCCC1	55*	-3	6	2	-22	-10
O=C(COC(=O)c1cc(S(=O)(=O)N2CCc3ccccc3C2)ccc1Cl)NCc1ccco1	21	-11	43*	-1	1	-7
COc1ccc(N(C)C(=O)c2sc(Cl)nc2C)cc1	0	-3	-2	-2	0	7
COc1ccc2nc(N3CCCCC3)c(/C=C3\SC(=S)NC3=O)cc2c1	49	-8	-8	6.6*	-34	-25
Cn1cc(C(=O)N/N=C/c2c(O)ccc3ccccc23)ccc1=O	7	5	-3	-3	-10	39*
Brc1ccc(C=Nc2ccc(Nc3ccccc3)cc2)s1	1	24*	/	7.2*	/	37*
COC(=O)c1ccc(NC(=O)c2ccc(NC(=O)c3ccco3)cc2)cc1	26	-10	44*	-3	-2	-6
C[C@H](CO)N1C[C@H](C)[C@H](CN(C)C(=O)NC2CCCCC2)Oc2ncc(Br)cc2C1=O	/	/	/	1	/	/
COc1ccc(C2Nc3cccc4cccc(c34)N2)cc1	18	-4	3	-1	-26	35*
O=C(c1cccn2c(=O)c3cc(Cl)ccc3nc12)N1CCOCC1	52*	1	-9	-3	7	7
CCOC(=O)c1sc(NC(=O)C2CCCCC2)nc1C	/	-5	1	2	2	3
COc1ccc(OC)c(C2C(C#N)=C(N)Oc3c2c(C)nn3-c2cccc(Cl)c2)c1 (centres undefined)	21	35*	-4	4	8	20
CC(=O)Oc1ccc(N(C(C)=O)S(=O)(=O)c2ccccc2)c2ccccc12	/	/	/	-2	/	/
CN(C(=O)COC(=O)c1cc(S(=O)(=O)N2CCOCC2)c(Cl)cc1Cl)C1CCS(=O)(=O)C1 (centres undefined)	21	6	-156	1	-3	54*
CS(=O)(=O)Nc1ccc(-c2ccc3nccn3c2)cc1	/	/	/	4	/	/
COc1cc(C(=S)N2CCN(c3ccccc3Cl)CC2)cc(O)c1O	-20	-2	1	-1	1	37*
COc1cc(C(CC(=O)N2CCCC2)c2c(OC)cc(OC)c3c(-c4ccccc4)cc(=O)oc23)cc(OC)c1OC (centres undefined)	13	-6	15	-1	-1	4
O=C(CCCN1C(=O)C(c2ccccc2)Oc2cccnc21)Nc1ccccc1Cl (centres undefined)	/	4	14	0	9	4
COc1ccc(NC(=O)C(=O)N/N=C\c2ccc(CNC(=O)C(=O)Nc3ccc(C)c(C)c3)o2)c(OC)c1	58*	-1	-4	/	-29	4
Cc1cc(C)cc(NC(=S)N2CCC(C(=O)c3ccc(F)cc3)CC2)c1	/	/	/	-1	/	/
COC(=O)NN=C1CCC(c2ccccc2)CC1 (centres undefined)	-10	/	-13	-3	-2	/
O=C1c2cccc3cccc(c23)C(=O)C1(O)O	/	3	-4	14*	-29	63*
O=C(NCCCCNC(=O)c1cccnc1Cl)c1cccnc1Cl	-7	2	5	-1	-2	-4
O=C(CN1C(=O)/C(=C/c2ccco2)SC1=S)Nc1ccc(C(=O)O)c(O)c1	72*	-27	11	5	-8	7
SMILES	UBC9 SUMO inh	PAD4 FP inh	Apaf-1 inh	Rin1 Abl inh	UBC13 inh	GSTO1 inh
O=C(/C=C/c1ccc([N+](=O)[O-])cc1)/C=C/c1ccco1	32	4	43*	5	3	31
CC(Nc1ncnc2sccc12)c1ccccc1 (centres undefined)	17	-5	9	0	-4	-4
CCOC(=O)Cn1c(=O)oc2cc(S(=O)(=O)Nc3cc(OCC)ccc3OCC)ccc21	10	4	6	3	13	11
C#CCOCCOCCOCCNc1nc(N2CCN(C(=O)[C@H](CCCCN)n3cc([C@@H](N)CC(C)C)nn3)CC2)nc(N2CCN(C(=O)[C@H](Cc3ccc(O)cc3)n3cc([C@@H](N)CC(C)C)nn3)CC2)n1	5	0	11	/	37	9
CCCCN(C(=O)CSc1nnc(Nc2ccccc2)s1)c1c(N)n(CCC)c(=O)[nH]c1=O	-6	20*	5	-1	-5	-4
CCOC(=O)C1=CCN(S(=O)(=O)c2ccccc2Cl)C1c1cccc(Cl)c1 (centres undefined)	/	/	/	4	/	/

High-throughput results as filed in PubChem.
